Published values collected from several papers.
Each line is one published result; the experiments were not run side by side. pIC50, pKi: −log10 of the molar value.
Target: 5-hydroxytryptamine receptor 1A (HTR1A, Homo sapiens, UniProt P08908)
One construct used (P08908 1-422): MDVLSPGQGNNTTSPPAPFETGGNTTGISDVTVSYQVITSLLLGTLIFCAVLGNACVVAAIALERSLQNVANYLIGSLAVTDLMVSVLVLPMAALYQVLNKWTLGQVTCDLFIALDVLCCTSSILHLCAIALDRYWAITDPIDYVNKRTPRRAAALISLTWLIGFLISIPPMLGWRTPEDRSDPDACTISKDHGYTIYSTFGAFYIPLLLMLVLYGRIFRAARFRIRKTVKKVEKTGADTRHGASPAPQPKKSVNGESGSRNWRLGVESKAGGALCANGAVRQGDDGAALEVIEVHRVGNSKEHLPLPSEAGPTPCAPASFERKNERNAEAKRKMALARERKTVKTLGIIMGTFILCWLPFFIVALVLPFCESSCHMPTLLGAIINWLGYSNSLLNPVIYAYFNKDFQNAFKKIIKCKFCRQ

SMILES | assay | measurement | value
CN(C)CCc1c[nH]c2cccc(O)c12 | ligand displacement, radioligand | pKi | 7.08
C[C@H](N)Cn1ncc2ccc3c(c21)CCCO3 | cell-free assay, radioligand | pKi | 6.53
CN1C[C@@H](CO)C=C2c3cccc4[nH]cc(c34)C[C@H]21 | ligand displacement, radioligand | pIC50 | 8.64
CC[C@@H](CO)NC(=O)[C@@H]1C=C2c3cccc4c3c(cn4C)C[C@H]2N(C)C1 | cell-free assay | pKi | 7.15
NCCc1c[nH]c2cccc(O)c12 | ligand displacement, radioligand | pKi | 7.36
CC(CCc1ccccc1)NC(C)C(O)c1ccc(O)cc1 (stereo not drawn) | calcium signal, antagonist | pIC50 | 4.93
NCCc1c[nH]c2cc(F)ccc12 | ligand displacement, radioligand | pKi | 6.57
COCCCN1CCN(c2ccccc2OC)CC1 | cell-free assay | pKi | 6.96
CCCCCNC(=N)N/N=C/c1c[nH]c2ccc(OC)cc12 | ligand displacement, radioligand | pIC50 | 6.84
